Yeast life ext – yeast lifespan extension; S. cerevisiae growth with nicotinamide, OD615; deaD strain in restrictive glucose medium; inhibition of the nicotinamide effect, % at 10 µM; actives 0.68% (n = 130,000);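 active = inhibition above a set limit, placed 3 SD over the median of all compounds, cut at about 26% in these data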;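 also: 0% = nicotinamide-treated wells and 100% = cells grown without nicotinamide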
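Assay system: DeaD-strain S. cerevisiae. Medium: CSMM-D glucose medium, restrictive. Reagent: nicotinamide, 1.5 mM, co-present with compound. Compound: 10 µM single point, 0.25% DMSO. Schedule: culture preincubation 4 h, compound exposure 48 h, both 30 °C. Detection: absorbance at 615 nm.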
WT yeast gro inh – growth inhibition of WT yeast, mitochondrial fusion screen. inhibition, % at 10 µM. mitochondrial fusion phenotypic screen, WT strain. actives 2.1% (n = 190,000). AID 1362; in the data active = inhibition above about 58%; tested in S. cerevisiae
BB579 growth dn – chemicals that inhibit yeast BB579 growth in restrictive medium (lifespan-shortening candidates) | S. cerevisiae BB579 growth, OD615, 48 h | inhibition, % at 10 µM | actives 0.51% (n = 140,000);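 active = inhibition above a set limit, 3 SD over the mean compound inhibition, cut at about 44% in these data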
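System: Saccharomyces cerevisiae DeaD strain BB579, replicative lifespan model yeast. Buffer or medium: restrictive glucose-based CSMM-D medium. Doses: one dose, 10 µM compound with 0.25% DMSO. Timing: 4 h preincubation and 48 h exposure at 30 °C. Detection: turbidity as optical density at 615 nm. Benchmarks: amphotericin B 10 µg/mL, positive.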
RAM inhibit – yeast RAM network inhibition | AID 868 | inhibition, % at 50 µM | S. cerevisiae dse1pr::URA3 reporter, 5-FOA growth OD615, 2 d; analog-sensitive cbk1-as2 kinase mutant strain | actives 1.8% (n = 190,000);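 active = inhibition above a set limit, 3 SD over mean compound inhibition, cut at about 8.4% in these data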;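 also: 0% = DMSO-only wells with no growth and 100% = 10 µM 1-NA-PP1 full growth; inhibition rescues growth on 5-FOA so higher OD means more RAM inhibition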
Numbers without * were called inactive. Hits are enriched below; roughly 4.3% of the tested compounds scored in any of these assays.

Results for CC(C)(C)n1cc(S(=O)(=O)c2ccccc2)[nH]c1=O ?
WT yeast gro inh: -11.9; RAM inhibit: -0.6

Results for CCCCCC(=O)NNC(=O)c1ccc(F)cc1 ?
Yeast life ext: 1.2; WT yeast gro inh: -9.8; BB579 growth dn: -23.7; RAM inhibit: -0.7

How did COc1ccc(C2CC(c3ccccc3)=NN2S(=O)(=O)c2ccccc2)c(OC)c1 (centres undefined) do in these assays?
Yeast life ext: 9.8; WT yeast gro inh: 20.1; BB579 growth dn: -9.2; RAM inhibit: 4.4

How did C=CCSc1nnc(NC(=O)c2nc(SCC)ncc2Cl)s1 do in these assays?
Yeast life ext: 9.3; WT yeast gro inh: 3.9; BB579 growth dn: -5.8; RAM inhibit: 8.4*

How did CCCn1c(C)cc(C(=O)COc2ccc(S(=O)(=O)N(CC)CC)cc2[N+](=O)[O-])c1C do in these assays?
Yeast life ext: 2.6; WT yeast gro inh: -30.4; BB579 growth dn: -46.7; RAM inhibit: 8.4*

What do the screens show for `CCCCC(CC)CNC(=O)C1CC=CCC1C(=O)O` (centres undefined)?
Yeast life ext: 9.7; WT yeast gro inh: -6.5; BB579 growth dn: -23.3; RAM inhibit: -0.8

What do the screens show for `O=C(Cc1cn(Cc2cccc(Cl)c2)c2ccccc12)N1CCCCCC1`?
Yeast life ext: 4.2; WT yeast gro inh: 68.5*; BB579 growth dn: -21.0; RAM inhibit: 2.9

Results for CC(=O)NC(c1cccc([N+](=O)[O-])c1)c1c(OC(C)=O)ccc2ccccc12 (centres undefined) ?
WT yeast gro inh: 1.4; BB579 growth dn: -37.0; RAM inhibit: 1.1

What do the screens show for `S=C(NCc1ccco1)Nc1ccc(Oc2ccccc2)cc1`?
WT yeast gro inh: 67.1*; RAM inhibit: 1.8

Results for CCN1/C(=C2\C(=O)N(C)C(=S)N2C)C=Cc2cc(OC)ccc21 ?
Yeast life ext: 0.2; WT yeast gro inh: -8.7; BB579 growth dn: 4.8; RAM inhibit: 2.1

How did CC(C)(C)c1nc(SCC(=O)c2ccccc2)c2ccccc2n1 do in these assays?
WT yeast gro inh: 52.7; RAM inhibit: 9.4*

Results for CC(C)c1ccc(C2CC(=O)c3cnc(N4CCc5ccccc5C4)nc3C2)cc1 (centres undefined) ?
Yeast life ext: -8.7; WT yeast gro inh: 58.3*; BB579 growth dn: -32.4; RAM inhibit: 2.7

Results for N#C/C(=C\c1ccc([N+](=O)[O-])o1)c1nc2ccccc2[nH]1 ?
Yeast life ext: 20.9; WT yeast gro inh: 95.4; BB579 growth dn: 67.4*; RAM inhibit: 1.5

How did CO/N=C/c1cccn1-c1nccc(OC)c1C#N do in these assays?
WT yeast gro inh: -8.7; RAM inhibit: 2.9

How did C=CCNCCCOc1ccc(Cl)cc1C(C)(C)C do in these assays?
WT yeast gro inh: 74.5*; RAM inhibit: 2.7

What do the screens show for `O=C(COc1ccccc1)NNC(=S)NC(=O)c1ccc(Cl)cc1Cl`?
WT yeast gro inh: 55.8; BB579 growth dn: 88.3*; RAM inhibit: 0.4

How did O=C(NC1CC1)c1ccc2c(c1)C1C3CCC(C3)C1C(c1ccccc1)N2 (centres undefined) do in these assays?
Yeast life ext: 18.0; WT yeast gro inh: 71.2*; BB579 growth dn: -13.2; RAM inhibit: 2.2

How did CCOc1ccc(C(C)NC(=O)Nc2ccccc2C(=O)OC)cc1 (centres undefined) do in these assays?
Yeast life ext: -9.7; WT yeast gro inh: 20.0; BB579 growth dn: -74.1; RAM inhibit: 7.6

How did COc1ccccc1NS(=O)(=O)c1cc([N+](=O)[O-])ccc1N/N=C/c1c[nH]c2ccccc12 do in these assays?
Yeast life ext: -1.1; WT yeast gro inh: 33.7; BB579 growth dn: 5.4; RAM inhibit: 10.1*

What do the screens show for `COc1cc(/C=C/C(=O)NCCn2c(C)cc3ccccc32)cc(OC)c1OC`?
Yeast life ext: -2.8; WT yeast gro inh: 3.9; BB579 growth dn: -15.7; RAM inhibit: 9.7*

What do the screens show for `CC(=O)Nc1ncc(Cc2ccc(Cl)cc2Cl)s1`?
WT yeast gro inh: 29.9; RAM inhibit: 1.9

What do the screens show for `Cc1ccccc1-c1ccc(=O)n(CC(=O)Nc2ccc(S(=O)(=O)N(C)C)cc2)n1`?
WT yeast gro inh: 2.4; RAM inhibit: 8.9*

Results for CCc1cc2c(SCC(=O)C(C#N)=C3N(C)c4ccccc4N3C)ncnc2s1 ?
Yeast life ext: -22.2; WT yeast gro inh: 17.4; BB579 growth dn: -31.2; RAM inhibit: 9.0*

Results for Cc1cc(C)cc(-n2c(C)nc3cc(C(=O)O)ccc32)c1 ?
WT yeast gro inh: -5.1; RAM inhibit: -0.4

Results for O=C(Nc1nnc(-c2ccccc2)o1)c1cc(Cl)sc1Cl ?
Yeast life ext: 5.5; WT yeast gro inh: 60.2; BB579 growth dn: -22.6; RAM inhibit: 0.8

How did CC(C)(C)c1ccc(S(=O)(=O)N2CCC(c3nc4ccc(Cl)cc4[nH]3)CC2)cc1 do in these assays?
WT yeast gro inh: 69.0*; BB579 growth dn: -29.0; RAM inhibit: 0.1

What do the screens show for `O=C1Nc2ccccc2C12OCC1(CO2)COC2(OC1)C(=O)Nc1ccccc12` (centres undefined)?
Yeast life ext: 67.5*; WT yeast gro inh: -7.3; BB579 growth dn: -46.1; RAM inhibit: 2.5

How did COc1ccc(-c2nc3ccccn3c2/N=C/c2ccc(OC)c(OC)c2)cc1O do in these assays?
Yeast life ext: -3.2; WT yeast gro inh: -4.1; BB579 growth dn: -48.4; RAM inhibit: 0.7

What do the screens show for `Cc1cc(O)c(/C=N/Nc2ccccc2Cl)c(=O)o1`?
Yeast life ext: -31.9; WT yeast gro inh: 12.6; BB579 growth dn: 97.9*; RAM inhibit: 0.0

How did Cc1nnc(NC(=O)c2c(-c3ccccc3)noc2C)s1 do in these assays?
Yeast life ext: -9.1; WT yeast gro inh: 10.5; BB579 growth dn: -35.0; RAM inhibit: 1.1

What do the screens show for `Cn1ccnc1C(=O)c1cc(SCC(=O)NCc2ccccc2)nc2ccccc12`?
WT yeast gro inh: -5.7; RAM inhibit: 4.8

How did CN(Cc1cn(C)c2ccccc12)C(=S)Nc1cc(F)cc(F)c1 do in these assays?
Yeast life ext: -5.8; WT yeast gro inh: 21.8; BB579 growth dn: -17.4; RAM inhibit: 2.1

How did COCC(C)OC(=O)/C(C#N)=C\c1coc2ccc(C)cc2c1=O (centres undefined) do in these assays?
Yeast life ext: 5.3; WT yeast gro inh: -4.5; BB579 growth dn: 63.5*; RAM inhibit: -0.9

How did O=C(OCc1cnc(Cl)s1)c1ccccc1Cl do in these assays?
Yeast life ext: -8.1; WT yeast gro inh: -16.7; BB579 growth dn: -35.8; RAM inhibit: 2.8

How did O=C(O)c1ccccc1C(=O)Nc1ccc(Oc2cccc3ccccc23)cc1 do in these assays?
WT yeast gro inh: -22.4; RAM inhibit: 3.6

How did CNc1oc(C)nc1S(=O)(=O)c1ccc(C)cc1 do in these assays?
Yeast life ext: -18.7; WT yeast gro inh: 67.6*; BB579 growth dn: 11.0; RAM inhibit: 0.9

Results for CC(=O)Oc1ccc(N2C(=O)C3C4C=CC(CO)(O4)C3C2=O)cc1 (centres undefined) ?
Yeast life ext: -9.0; WT yeast gro inh: 22.6; BB579 growth dn: -18.8; RAM inhibit: 0.5

How did CCn1c(CSc2nc3ccccc3s2)nc2ccccc21 do in these assays?
Yeast life ext: -4.9; WT yeast gro inh: 63.5*; BB579 growth dn: -15.6; RAM inhibit: 0.4
